pEC50: −log10 of the molar value. Activity calls are given as the source filed them. The rule behind the calls is not given here.
What was measured:
Hepatitis C virus = experiment: Antiviral activity against Hepatitis C virus; type: functional, organism-based; settings: Hepacivirus hominis
Hepatitis B virus = experiment: Antiviral activity against Hepatitis B virus; type: functional, organism-based
[1] = Cytotoxicity against human Akata cells; type: cell-based
[2] = biological target: T1, Adenosine deaminase (Bos taurus) (UniProt P56658); experiment: Activity of calf intestine adenosine deaminase assessed as deamination after 48 hrs; design: concentration or dose not given beside the values
T1 sequence (whole entry): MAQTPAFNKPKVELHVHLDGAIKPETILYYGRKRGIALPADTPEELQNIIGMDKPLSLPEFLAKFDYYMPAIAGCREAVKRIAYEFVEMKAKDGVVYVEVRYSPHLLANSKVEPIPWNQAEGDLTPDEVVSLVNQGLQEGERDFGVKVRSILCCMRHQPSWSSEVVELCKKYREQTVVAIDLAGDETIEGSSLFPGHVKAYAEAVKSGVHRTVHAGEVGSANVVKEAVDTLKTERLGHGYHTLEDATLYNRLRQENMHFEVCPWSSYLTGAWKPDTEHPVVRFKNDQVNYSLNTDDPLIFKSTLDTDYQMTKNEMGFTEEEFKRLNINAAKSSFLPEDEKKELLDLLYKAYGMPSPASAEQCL
Method in brief: (§1)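 Substrate (2 µmol) stirred with calf intestine ADA (1.7 units) in 0.05 M Na2HPO4, pH 7.5, 0.6 mL total. Aliquots withdrawn, diluted with buffer, and UV spectra recorded. Deamination followed as the fall in absorbance at 260 nm, expressed as percent deaminated at 24 h and 48 h.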

[3] = biological target: T1, Adenosine deaminase (Bos taurus); experiment: Activity of calf intestine adenosine deaminase assessed as deamination after 24 hrs; design: concentration or dose not given beside the values; method in brief: as §1
Human gammaherpesvirus 4 = experiment: Antiviral activity against Epstein-Barr virus infected in human Akata cells by DNA hybridization assay; type: functional, organism-based; settings: human gammaherpesvirus 4, Akata
Method in brief: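 EBV DNA hybridization assay run in Akata cells; EC50 by DNA hybridization.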

Human betaherpesvirus 5 [4] = experiment: Antiviral activity against Human cytomegalovirus Towne infected in human foreskin fibroblast cells by plaque reduction assay; type: functional, organism-based; settings: Human betaherpesvirus 5, Towne
Method in brief: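 HCMV Towne in human foreskin fibroblasts, plaque reduction assay; EC50 from plaque counts; cytotoxicity scored visually in uninfected HFF used for the plaque assays.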

Human betaherpesvirus 5 [5] = experiment: Antiviral activity against Human cytomegalovirus AD169 infected in human foreskin fibroblast cells assessed as inhibition of virus-induced cytopathic effect; type: functional, organism-based; settings: Human betaherpesvirus 5, AD169, Fibroblast
Method in brief: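 HCMV strain AD169 grown in human foreskin fibroblasts; cytopathic effect (CPE) inhibition assay gives EC50; cytotoxicity taken by neutral red uptake.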

Human betaherpesvirus 5 [6] = experiment: Antiviral activity against Human cytomegalovirus E8 with phosphotransferase UL97 two point mutation by plaque reduction assay; type: functional, organism-based; settings: Human betaherpesvirus 5, E8
Method in brief: (§2)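 Plaque reduction in HFF cells with UL97-mutant HCMV raised from Towne: E8 (two point mutations in UL97, selected by growth in synadenol) and 2696r (truncated UL97, selected in cyclopropavir). Four drug concentrations tested in duplicate; EC50 from plaque counts.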

Murid betaherpesvirus 1 = experiment: Antiviral activity against Murine cytomegalovirus infected in mouse embryonic fibroblast cells by plaque reduction assay; type: functional, organism-based; settings: Murid betaherpesvirus 1, Fibroblast
Method in brief: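 MCMV plaque reduction assay in mouse embryonic fibroblast (MEF) cells; EC50 from plaque counts.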

Human betaherpesvirus 5 [7] = experiment: Antiviral activity against cyclopropavir-resistant Human cytomegalovirus isolate 2696r with phosphotransferase UL97 mutation by plaque reduction assay; type: functional, organism-based; settings: Human betaherpesvirus 5, isolate 2696r; method in brief: as §2
HFF [8] = experiment: (§3) Cytotoxicity against HFF cells by plaque reduction assay; type: cell-based; settings: human, hff
Method in brief: (§4)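 Cytotoxicity scored visually in uninfected HFF cells run alongside the HCMV plaque reduction assays.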

HFF [9] = experiment: (§5) Cytotoxicity against HFF cells by neutral red uptake assay; type: cell-based; settings: human, hff
Method in brief: (§6)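 Uninfected HFF cells, run alongside the HCMV cytopathic effect inhibition assay. Cytotoxicity read by neutral red uptake.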

MEF = experiment: Cytotoxicity against MEF cells; type: cell-based; settings: mouse
Human alphaherpesvirus 3 = experiment: Antiviral activity against Varicella zoster virus infected in human foreskin fibroblast cells; type: functional, organism-based; settings: Human alphaherpesvirus 3, Fibroblast
[10] = Cytotoxicity against african green monkey BSC1 cells; type: cell-based; settings: chlorocebus aethiops, bsc-1
Human alphaherpesvirus 1 [11] = experiment: Antiviral activity against HSV1 infected in human foreskin fibroblast cells; type: functional, organism-based
Human alphaherpesvirus 1 [12] = experiment: Antiviral activity against HSV1 infected in african green monkey BSC1 cells by ELISA; type: functional, organism-based; settings: Human alphaherpesvirus 1, BSC-1
Human alphaherpesvirus 2 = experiment: Antiviral activity against HSV2 infected in human foreskin fibroblast cells; type: functional, organism-based
[13] = as §3; type: cell-based; settings: human, HFF cells; method in brief: as §4
[14] = as §5; type: cell-based; settings: human, HFF cells; method in brief: as §6

SMILES	Activity (Hepatitis C virus)	Activity (Hepatitis B virus)	CC50 ([1]; akata) [µM]	Activity [2] [%]	Activity [3] [%]	pEC50 (Human gammaherpesvirus 4)	pEC50 (Human betaherpesvirus 5 [4])	pEC50 (Human betaherpesvirus 5 [5])	CC50 (HFF [9]) [µM]	other results
Nc1ncnc2c1ncn2/C=C1\C[C@@H]1[C@@H](O)CO	inactive	inactive	50.6	100	100	4.30	< 4.00	< 3.52		
Nc1nc2c(ncn2COC(CO)CO)c(=O)[nH]1 [GANCICLOVIR]	inactive	inactive					5.92	7.40		pEC50 (Human betaherpesvirus 5 [6]): 4.66; pEC50 (Murid betaherpesvirus 1): 5.26; pEC50 (Human betaherpesvirus 5 [7]): 4.38
Nc1ncnc2c1ncn2/C=C1/C[C@@H]1[C@H](O)CO	inactive	inactive	50.5	80	45	< 4.70	< 4.00	3.52		
Nc1nc2c(ncn2/C=C2\C[C@H]2[C@H](O)CO)c(=O)[nH]1	inactive	inactive	86.6			4.23	< 4.00	< 3.52		CC50 (HFF [8]): > 300 µM
Nc1nc2c(ncn2COCCO)c(=O)[nH]1 [ACYCLOVIR]	inactive	inactive				5.48				CC50 ([1]; Akata cells): > 100 µM
Nc1nc2c(ncn2/C=C2/C[C@H]2[C@H](O)CO)c(=O)[nH]1	inactive	inactive	62.6			< 4.70	< 4.00	< 3.52		
Nc1ncnc2c1ncn2/C=C1\C[C@H]1[C@H](O)CO	inactive	inactive	72.7	85	65	5.01	< 4.00	< 4.22	194	
Nc1nc2c(ncn2/C=C2/C[C@@H]2[C@H](O)CO)c(=O)[nH]1	inactive	inactive	54			4.37	< 4.00	< 3.52		
Nc1ncnc2c1ncn2/C=C1\C[C@H]1[C@@H](O)CO	inactive	inactive	73	100	100	4.77	< 4.00	< 4.22	264	
Nc1ncnc2c1ncn2/C=C1\C[C@@H]1[C@H](O)CO	inactive	inactive	57	100	85	< 4.70	< 4.00	< 4.22		CC50 (HFF [8]): > 100 µM
Nc1nc2c(ncn2/C=C2/C[C@H]2[C@@H](O)CO)c(=O)[nH]1	inactive	inactive	78			5.10	5.17	5.12	299	CC50 (HFF [8]): > 100 µM; pEC50 (Human betaherpesvirus 5 [6]): 4.14; Activity (MEF): Not Active; pEC50 (Human alphaherpesvirus 3): 4.33; CC50 [10]: > 100 µM; pEC50 (Murid betaherpesvirus 1): 4.95; Activity (Human alphaherpesvirus 1 [11]): inactive; pEC50 (Human alphaherpesvirus 1 [12]): 4.30; Activity (Human alphaherpesvirus 2): inactive; pEC50 (Human betaherpesvirus 5 [7]): < 4.00
Nc1nc(O)c2ncn(COC(CO)CO)c2n1 [GANCICLOVIR]										CC50 [13]: > 100 µM; CC50 [14]: > 100 µM
Nc1nc2c(ncn2/C=C2\C[C@@H]2[C@H](O)CO)c(=O)[nH]1	inactive	inactive	67			< 4.70	< 4.00	< 4.22	> 300	
Nc1nc2c(ncn2/C=C2/C[C@@H]2[C@@H](O)CO)c(=O)[nH]1	inactive	inactive	56			< 4.70	< 4.00	< 3.52		
Nc1nc2c(ncn2/C=C2\C[C@H]2[C@@H](O)CO)c(=O)[nH]1	inactive	inactive	75			4.40	< 4.00	< 4.22	298	
Nc1ncnc2c1ncn2/C=C1/C[C@@H]1[C@@H](O)CO	inactive	inactive	55	80	65	4.37	< 4.00	< 4.22	> 300	
Nc1ncnc2c1ncn2/C=C1/C[C@H]1[C@H](O)CO	inactive	inactive	93.5	0	0	4.22	< 4.00	< 4.22	206	
Nc1nc2c(ncn2/C=C2/CC2(CO)CO)c(=O)[nH]1 [FILOCICLOVIR]	inactive	inactive				6.66	6.34	6.31		CC50 [13]: > 100 µM; pEC50 (Human betaherpesvirus 5 [6]): 5.10; CC50 [14]: > 100 µM; pEC50 (Human betaherpesvirus 5 [7]): 4.55
Nc1ncnc2c1ncn2/C=C1/C[C@H]1[C@@H](O)CO	inactive	inactive	61.5	0	0	4.28	< 4.00	< 4.22		
Nc1nc2c(ncn2/C=C2\C[C@@H]2[C@@H](O)CO)c(=O)[nH]1	inactive	inactive	61			4.74	< 4.00	< 3.52		
